Reference: ChEMBL document CHEMBL1125091, “Antiulcer agents. 4-substituted 2-guanidinothiazoles: reversible, competitive, and selective inhibitors of gastric H+,K(+)-ATPase” (J Med Chem, 1990)
Values belong to the compound of their own block, whether it stands above or below them. Active and inactive are the calls of the source. No cut-off for these calls is given here.

Key:
[1] = molecular target: Dog Kidney Na+, K+-ATPase (Canis lupus familiaris, UniProt P50997); test: Tested against canine renal Na+/K+ ATPase
[2] = test system: Potassium-transporting ATPase (Canis familiaris); test: Percent inhibition of gastric proton-pump enzyme H+/K+ ATPase was determined at 50 uM; settings: Canis lupus familiaris, Stomach
Rattus norvegicus [3] = test: Gastric antisecretory activity against gastric secretion in the pylorus-ligated rat at a dose of 26 mg/Kg; format: functional, Stomach
Procedure, shortened: (§1)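 Conscious rats, pylorus ligated under ether anesthesia; drug or vehicle injected into the duodenum. Killed 2 h after surgery. Stomach contents centrifuged, then titrated to pH 7.0 for acid output (uEq/h per 100 g body weight). Inhibition calculated versus vehicle-treated rats. Means ± SE of 5-10 animals; Student's t test, p < 0.05.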

[4] = molecular target: Potassium-transporting ATPase (Canis familiaris); test: Inhibitory activity against dog gastric proton-pump enzyme H+/K+ ATPase
Rattus norvegicus [5] = species: Rattus norvegicus; test: Antisecretory activity in a pylorus-ligated rat model
Rattus norvegicus [6] = test: Gastric antisecretory activity against gastric secretion in the pylorus-ligated rat at a dose of 33 mg/Kg; format: functional, Stomach; procedure, shortened: as §1
[7] = test system: Potassium-transporting ATPase (Canis familiaris); test: Percent inhibition of gastric proton-pump enzyme H+/K+ ATPase was determined at 10 uM; settings: Canis lupus familiaris, Stomach
Rattus norvegicus [8] = test: Gastric antisecretory activity against gastric secretion in the pylorus-ligated rat at a dose of 30 mg/Kg; format: functional, Stomach; procedure, shortened: as §1
Rattus norvegicus [9] = test: Gastric antisecretory activity against gastric secretion in the pylorus-ligated rat at a dose of 60 mg/Kg; format: functional, Stomach; procedure, shortened: as §1
Rattus norvegicus [10] = test: Gastric antisecretory activity against gastric secretion in the pylorus-ligated rat at a dose of 10 mg/Kg; format: functional, Stomach; procedure, shortened: as §1
[11] = molecular target: Potassium-transporting ATPase (Canis familiaris); test: Inhibitory activity of gastric proton-pump enzyme H+/K+ ATPase was determined at 50 uM
Canis familiaris = test: Antisecretory activity in Heidenhain pouch dog model at 2 mg/kg, iv; format: functional, organism-based; parameters: dose 2 mg/kg; settings: Canis lupus familiaris
Procedure, shortened: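 Heidenhain pouch dogs on pentagastrin infusion; drug or vehicle given iv at 2 mg/kg, 90 min after the infusion started. Gastric juice collected at 30-min intervals, ten collections per dog. Acid titrated to pH 7.4 with 0.1 N NaOH. Effect = lowest acid output after drug versus mean output immediately before drug.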

[12] = molecular target: Potassium-transporting ATPase (Canis familiaris); test: The compound was tested in vitro for inhibition of gastric proton-pump enzyme H+/K+ ATPase
Rattus norvegicus [13] = test: Gastric antisecretory activity against gastric secretion in the pylorus-ligated rat at a dose of 60 mg/kg; format: functional, Stomach; procedure, shortened: as §1

IC50 [1]: > 100 µM
inhibition [2]: 70%
IC50 [4]: 25 µM
SMILES: Cc1cc(-c2csc(N=C(N)N)n2)c[nH]1
Activity (Rattus norvegicus [3]): 50%

inhibition [2]: 76%
IC50 [4]: 45 µM
SMILES: Cc1ccc(-c2csc(N=C(N)N)n2)[nH]1.O=C(O)/C=C\C(=O)O
Activity (Rattus norvegicus [6]): 50%

inhibition [7]: 55%
IC50 [4]: 7.6 µM
SMILES: Cc1cccc2c(-c3csc(N=C(N)N)n3)c[nH]c12

inhibition [2]: 100%
IC50 [12]: 1000 nM
IC50 [4]: 1.2 µM
SMILES: Cc1cc(-c2nc(N=C(N)N)sc2C)c[nH]1
Activity (Rattus norvegicus [13]): 36%

Second part, the compound before the results:

SMILES: CN/C(=N\CCSCc1nc[nH]c1C)NC#N [CIMETIDINE]
ED50 (Rattus norvegicus [5]): 11 mg/kg

SMILES: Br.COc1ccc(-c2csc(N=C(N)N)n2)cc1
Activity (Rattus norvegicus [8]): 26%
Activity (Rattus norvegicus [9]): 87%
Activity (Rattus norvegicus [10]): 27%

SMILES: Cc1[nH]c2ccccc2c1-c1nc(N=C(N)N)sc1C.Cl
IC50 [11]: 6.2 µM
Activity (Rattus norvegicus [9]): 78%
Activity (Rattus norvegicus [10]): 51%
Activity (Canis familiaris): inactive

SMILES: Cl.N=C(N)Nc1nc(-c2c[nH]c3ccc(Br)cc23)cs1
inhibition [7]: 90%
Activity (Rattus norvegicus [9]): -43%
IC50 [4]: 0.96 µM
